Test results taken from ChEMBL document CHEMBL1133629, “Cholic acid derivatives as 1,2,4,5-tetraoxane carriers: structure and antimalarial and antiproliferative activity” (J Med Chem, 2000).

Tests used:
[1] = Antiproliferative activity in Fem-X of Human melanoma; assay type: functional
Method in brief: (§1)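 Cells were maintained as monolayers at 37 °C, 5% CO2, in RPMI-1640 with 10% heat-inactivated FBS, 25 mM Hepes, pH 7.2. They were seeded at 2000 cells/well in triplicate, and five concentrations were added 20 h later from 8 mM DMSO stocks; DMSO-only controls. MTT was added at 72 h for 4 h, then SDS/HCl, with OD570 read the next day. Blank-corrected survival vs control; IC50 = 50% survival inhibition.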

HeLa = experiment: Antiproliferative activity in HeLa cells of Human cervix carcinoma; assay type: functional, cell-based; method in brief: as §1
Plasmodium falciparum [2] = experiment: Antimalarial activity in Plasmodium falciparum Indochina W2; assay type: functional, organism-based
Method in brief: (§2)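 P. falciparum clones in human erythrocytes at 0.2% parasitemia and 1% hematocrit, in RPMI-1640 without folate or PABA plus 10% heat-inactivated human plasma. Compounds were diluted 2-fold 11 times ([…] range). Incubation was at 37 °C under 5% CO2/5% O2/90% N2, with [3H]hypoxanthine added at 42 h and 24 h further (66 h total). Cells were freeze-lysed, harvested and scintillation-counted; IC50 by nonlinear logistic dose-response fit.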

Plasmodium falciparum [3] = experiment: Antimalarial activity against Plasmodium falciparum African D6; assay type: functional, organism-based; method in brief: as §2
CCRF-CEM = experiment: Antiproliferative activity as Growth inhibition in CCRF-CEM Leukemia cell line; assay type: functional; settings: Homo sapiens
Method in brief: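 NCI 60-cell-line screen: 48-h continuous drug exposure, growth measured by sulforhodamine B protein assay. GI50 is the interpolated concentration giving +50 percentage growth.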

[4] = Cytotoxic activity against phytohemagglutininin (PHA)-stimulated peripheral blood mononuclear cells (PBMC) inhibition; assay type: functional; settings: Homo sapiens; read-out: Cytotoxicity IC50
Method in brief: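 PBMC were isolated from heparinized blood of three healthy volunteers by density-gradient centrifugation and seeded at 100 000 cells/well in RPMI-based medium. Stimulated cultures received PHA at 5 µg/mL final; non-stimulated cultures received none. Compound dilutions were added 2 h later in triplicate, with medium-only controls. IC50 was determined for each donor.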

[5] = Selectivity, ratio of PHA-stimulated PBMC to PBMC; assay type: functional
[6] = Selectivity, ratio of PHA-stimulated PBMC to D6 clone; assay type: functional
FM3A = experiment: Antiproliferative activity in Mouse mammary tumor FM3A; assay type: functional, cell-based
Plasmodium falciparum [7] = experiment: Antimalarial activity in Plasmodium falciparum FCR3; assay type: functional, organism-based

For COC(=O)CCC(C)[C@H]1CC[C@H]2[C@@H]3[C@H](OC(C)=O)C[C@@H]4C[C@]5(CC[C@]4(C)[C@H]3C[C@H](OC(C)=O)[C@]12C)OO[C@]1(CC[C@@]2(C)[C@H](C[C@@H](OC(C)=O)[C@@H]3[C@@H]2C[C@H](OC(C)=O)[C@]2(C)[C@@H](C(C)CCC(=O)OC)CC[C@@H]32)C1)OO5 (some centres not stated), the IC50 [1] was 19.5 µM, the IC50 (HeLa; Homo sapiens, HeLa) was 20.5 µM and the IC50 (Plasmodium falciparum [2]) was over 96 nM. It also gave an IC50 (Plasmodium falciparum [3]) of over 96 nM.

Work on CC(=O)O[C@H]1C[C@H]2[C@@H]([C@H](OC(C)=O)C[C@@H]3C[C@]4(CC[C@@]32C)OO[C@]2(CC[C@@]3(C)[C@H](C[C@@H](OC(C)=O)[C@@H]5[C@@H]3C[C@H](OC(C)=O)[C@]3(C)[C@@H](C(C)CCC(N)=O)CC[C@@H]53)C2)OO4)[C@@H]2CC[C@H](C(C)CCC(N)=O)[C@@]12C (some centres not stated) yielded an IC50 [1] of 6.2 µM, an IC50 (HeLa; Homo sapiens, HeLa) of 6 µM and an IC50 (Plasmodium falciparum [2]) of 59.4 nM. For the same compound, the IC50 (Plasmodium falciparum [3]) was 129 nM.

In the case of COC(=O)CCC(C)[C@H]1CC[C@H]2[C@@H]3[C@H](OC(C)=O)C[C@@H]4C[C@]5(CC[C@]4(C)[C@H]3C[C@H](OC(C)=O)[C@]12C)OO[C@@]1(CC[C@@]2(C)[C@H](C[C@@H](OC(C)=O)[C@@H]3[C@@H]2C[C@H](OC(C)=O)[C@]2(C)[C@@H](C(C)CCC(=O)OC)CC[C@@H]32)C1)OO5 (some centres not stated), the GI50 (CCRF-CEM) is reported as 14800 nM, the IC50 [1] is reported as over 29 µM and the IC50 (HeLa; Homo sapiens, HeLa) is reported as over 29 µM. The IC50 (Plasmodium falciparum [2]) was over 96 nM and the IC50 (Plasmodium falciparum [3]) was over 96 nM.

Compound CC(=O)O[C@H]1C[C@H]2[C@@H]([C@H](OC(C)=O)C[C@@H]3C[C@]4(CC[C@@]32C)OO[C@@]2(CC[C@@]3(C)[C@H](C[C@@H](OC(C)=O)[C@@H]5[C@@H]3C[C@H](OC(C)=O)[C@]3(C)[C@@H](C(C)CCC(=O)O)CC[C@@H]53)C2)OO4)[C@@H]2CC[C@H](C(C)CCC(=O)O)[C@@]12C (some centres not stated) has a GI50 (CCRF-CEM) of 1.2 nM, an IC50 [1] of 0.0042 µM and an IC50 (HeLa; Homo sapiens, HeLa) of 0.0052 µM. For the same compound, the IC50 (Plasmodium falciparum [2]) was over 99 nM and the IC50 (Plasmodium falciparum [3]) was over 99 nM.

Work on CCCNC(=O)CCC(C)[C@H]1CC[C@H]2[C@@H]3[C@H](OC(C)=O)C[C@@H]4C[C@]5(CC[C@]4(C)[C@H]3C[C@H](OC(C)=O)[C@]12C)OO[C@@]1(CC[C@@]2(C)[C@H](C[C@@H](OC(C)=O)[C@@H]3[C@@H]2C[C@H](OC(C)=O)[C@]2(C)[C@@H](C(C)CCC(=O)NCCC)CC[C@@H]32)C1)OO5 (some centres not stated) yielded an IC50 [1] of 23 µM, an IC50 (HeLa; Homo sapiens, HeLa) of 33 µM and an IC50 (Plasmodium falciparum [2]) of 60.4 nM. For the same compound, the CC50 [4] was 96 µM, the IC50 (Plasmodium falciparum [3]) was 9.29 nM and the Ratio [5] was over 10700. For the same compound, the Ratio [6] was 10333.

Compound CC(=O)O[C@H]1C[C@H]2[C@@H]([C@H](OC(C)=O)C[C@@H]3C[C@]4(CC[C@@]32C)OO[C@]2(CC[C@@]3(C)[C@H](C[C@@H](OC(C)=O)[C@@H]5[C@@H]3C[C@H](OC(C)=O)[C@]3(C)[C@@H](C(C)CCC(=O)O)CC[C@@H]53)C2)OO4)[C@@H]2CC[C@H](C(C)CCC(=O)O)[C@@]12C (some centres not stated) has an IC50 [1] of 0.0076 µM, an IC50 (HeLa; Homo sapiens, HeLa) of 0.0092 µM and an IC50 (Plasmodium falciparum [2]) of over 99 nM. For the same compound, the IC50 (Plasmodium falciparum [3]) was over 99 nM.

With CCCNC(=O)CCC(C)[C@H]1CC[C@H]2[C@@H]3[C@H](OC(C)=O)C[C@@H]4C[C@]5(CC[C@]4(C)[C@H]3C[C@H](OC(C)=O)[C@]12C)OO[C@]1(CC[C@@]2(C)[C@H](C[C@@H](OC(C)=O)[C@@H]3[C@@H]2C[C@H](OC(C)=O)[C@]2(C)[C@@H](C(C)CCC(=O)NCCC)CC[C@@H]32)C1)OO5 (some centres not stated) the GI50 (CCRF-CEM) was 100 nM, the IC50 [1] was 94 µM and the IC50 (HeLa; Homo sapiens, HeLa) was 0.166 µM. It also gave an IC50 (Plasmodium falciparum [2]) of 30.1 nM, a CC50 [4] of 251 µM and an IC50 (Plasmodium falciparum [3]) of 20.1 nM. The Ratio [5] was over 15900 and the Ratio [6] was 12500.

CC(=O)O[C@H]1C[C@H]2[C@@H]([C@H](OC(C)=O)C[C@@H]3C[C@]4(CC[C@@]32C)OO[C@@]2(CC[C@@]3(C)[C@H](C[C@@H](OC(C)=O)[C@@H]5[C@@H]3C[C@H](OC(C)=O)[C@]3(C)[C@@H](C(C)CCC(N)=O)CC[C@@H]53)C2)OO4)[C@@H]2CC[C@H](C(C)CCC(N)=O)[C@@]12C (some centres not stated) showed a GI50 (CCRF-CEM) of 970 nM, an IC50 [1] of 3.1 µM and an IC50 (HeLa; Homo sapiens, HeLa) of 3.7 µM. The IC50 (Plasmodium falciparum [2]) was 18.8 nM and the IC50 (Plasmodium falciparum [3]) was 23.7 nM.

C[C@@H]1CC[C@H]2[C@@H](C)C(=O)O[C@@H]3O[C@@]4(C)CC[C@@H]1[C@]32OO4 [ARTEMISININ] gave an EC50 (FM3A) of 10 µM, an IC50 (Plasmodium falciparum [2]) of 7.3 nM and an EC50 (Plasmodium falciparum [7]) of 7.8 nM. It also gave an IC50 (Plasmodium falciparum [3]) of 8.6 nM.

With CISPLATIN the IC50 (HeLa; hela) was 0.0035 µM.
